# In the library only some 2.1% were active in any assay of this set; here they are far more common.
# Dynein transport: dynein cargo transport inhibition; z-score, hits read low; 3617.4 mouse cells, GR-EGFP nuclear translocation imaging; test concentration mostly 20 µM; stimulated with dexamethasone, 1 µM; stronger effect = lower value; actives 0.47% (n = 220,000); AID 1381;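 active = plate z-score of nuclear minus cytoplasmic receptor signal below a set negative limit, without overly bright fluorescence or cell loss, cut at about -3.5 in these data, passing the limit was not always enough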;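 also: z-score of nuclear minus cytoplasmic ring GR-EGFP intensity difference per well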
#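 Also added: dexamethasone, 1.0 µM final. Medium: tet-free, stripped-serum medium. Detection: fixed, Hoechst-stained cells imaged at 10x for EGFP. Read-out: nuclear-to-cytoplasmic GR-EGFP distribution per well. Times: induction 48 h, compound 1 h, agonist 30 min.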
# MT stabilizer: microtubule stabilization, imaging screen; HeLa tubulin immunostaining HCS, 24 h; share of cells brighter than vehicle mean+2SD; % tubulin-high responders, % at 10 µM; actives 0.83% (n = 200,000); AID 2205;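 active = plate Z-score above 3 for both tubulin-high and condensed-nucleus cell shares, with cell loss under 80%, at 10 µM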;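 also: anti alpha tubulin signal scored within the nucleus-defined area of each cell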
# Hsp70 act: transcriptional activators of Hsp70; HeLa Hsp70 promoter luciferase reporter, luminescence; scaled: vehicle 0, proteasome-inhibitor control 100%; actives 0.04% (n = 200,000); activation, % at 10 µM;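 active = activation above the mean across all tested compounds plus 3 SD, cutoff set per campaign, cut at about 5.5% in these data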;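 also: 100% = MG132 at 30 µM as the positive control and 0% = DMSO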
# Autophagy HCS: modulators of autophagy | calls only at 10 µM (by protocol) | actives 0.98% (n = 190,000) | MEF GFP-LC3 puncta imaging; test concentration mostly 10 µM;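 active = percentage of spot-positive cells more than 3 SD above its plate mean, without a fluorescence outlier flag or 80% toxicity; inconclusive = no clear call, values can overlap the other calls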;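 also: spot-positive cell cutoff set from DMSO-treated cells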
# bCat nuc transl: alters nuclear translocation of beta-catenin in HeLa cells; immunofluorescence imaging; nuclear translocation activity, % at 5 µM; actives 0.3% (n = 190,000); AID 1665;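 active = nuclear translocation activity above 50% at 5 µM, with a well cell count of 50 or more; inconclusive = wells under 50 cells across six images, flagged as toxic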;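 also: per-cell ratio of nuclear to cytoplasmic median beta-catenin stain intensity; plate controls were DMSO negative control for no effect and GSK-3 inhibitor IX positive control for full effect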
#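 Test system: human HeLa cell line; Doses: 5 µM primary, 0.02–20 µM confirmation; Incubation: 24 h compound exposure, 37°C; Detection: beta-catenin immunofluorescence imaging with DAPI; Read-out: beta-catenin nuclear/cytoplasmic ratio, % activation.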
# Dynein inh conf: dynein cargo transport inhibition, confirmation; shares compounds with Dynein transport; 3617.4 GR-EGFP nuclear translocation imaging, dexamethasone-induced; calls only at 20 µM; actives 69% (n = 1,000);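 active = inhibition of receptor movement into the nucleus at or above a set limit in both runs, with normal cell brightness and cell count; inconclusive = limit reached in only one run, brightness and count normal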;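 also: dexamethasone at 1 µM final in well for 30 min; nuclear minus cytoplasmic GR-EGFP mean intensity difference in channel 2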
# * hit, by the source's call; i = inactive; ? = inconclusive; · = no result shown; + = active, no number.
SMILES,Dynein transport,MT stabilizer,Hsp70 act,Autophagy HCS,bCat nuc transl,Dynein inh conf
CCN(CC)c1ccc(/C=N/NC(=O)C(O)(c2ccccc2)c2ccccc2)o1,-4.86*,2.1,-0.4,i,3.5,i
Cc1cc(C)c2c(=O)n(CC(=O)N3CCC(N4CCCCC4)CC3)sc2n1,-4.17*,5.1,-0.2,i,-6.5,i
Cc1nccn1CC(=O)N/N=C/c1cccs1,0.468,·,·,·,-0.6,·
COc1ccc(N2C(=O)CC(Sc3ncn[nH]3)C2=O)c(OC)c1 (stereo not drawn),-3.95*,1.9,0.2,i,-2.2,+
CCN(CC)c1ccc(N=Cc2ccc([N+](=O)[O-])o2)cc1,-3.78*,4.7,-0.5,i,-0.4,?
Nc1ccc(N2CCCCCC2)cc1,-4.28*,5.0,0.3,i,-0.4,?
Cc1ccc(C2=NN(C(=O)CCl)C(c3cccs3)C2)o1 (stereo not drawn),-4.1*,2.7,-0.3,i,-1.9,+
COCCNS(=O)(=O)c1ccc(C)c(C)c1C,-0.626,1.5,0.0,i,-3.1,·
ClCc1nnc(-c2cc3c(s2)CCCC3)o1,-4.47*,1.1,0.0,i,0.4,?
CC(C)CC1(C)N=C(c2ccccc2)C(=S)N1 (stereo not drawn),-0.624,2.6,-0.3,i,-1.1,·
COc1ccccc1NC(=O)c1cc2c(s1)-c1ccccc1S(=O)(=O)C2,-1.08,·,·,·,-0.2,·
CC(C)(C)Nc1nc2ccc([N+](=O)[O-])cc2o1,0.213,·,·,·,0.5,·
O=c1c(Cl)c(Cl)cnn1Cc1nnc(-c2ccccc2Br)o1,-5.6*,2.8,1.2,i,-2.5,+
OC(CNCCc1ccc(Cl)cc1)COc1ccc2ccccc2c1 (stereo not drawn),-8.18*,6.6,-0.2,i,0.0,i
O=C(CS(=O)c1ccc(C(F)(F)F)cc1[N+](=O)[O-])Oc1ccccc1 (stereo not drawn),-3.9*,3.1,0.6,i,·,+
COc1ccc(NC(=O)c2oc3cc(C)c(C)cc3c2C)c(OC)c1,-4.05*,1.4,-0.8,i,-1.4,i
COc1ccc(N(CC(=O)NCCC2=CCCCC2)S(=O)(=O)c2ccc(C)cc2)cc1OC,0.65,2.8,-0.4,i,-1.1,·
COc1ccc(C2NC(=S)NC(C)=C2C(=O)c2ccccc2)cc1OC (stereo not drawn),1.24,2.2,-0.5,i,-1.5,·
Cc1ccccc1N1C(=O)CC(Sc2nnc(-c3ccccc3)o2)C1=O (stereo not drawn),-7.27*,3.5,-0.3,i,-4.8,+
Cc1ccc(Cn2c(=N)n(CC(=O)c3ccc([N+](=O)[O-])cc3)c3ccccc32)cc1,0.407,38.0,-0.3,i,2.7,·
O=c1[nH][nH]c2ccccc2c1=O,-0.638,·,·,·,2.2,·
Cn1cccc1Cc1nnc(SCC(=O)Nc2ccccc2F)n1CCc1ccccc1,-0.255,3.9,-0.3,·,-2.3,·
Clc1ncc(Cn2cccn2)s1,-0.55,6.4,-0.1,i,-0.6,·
CCCCNc1c2c3c(cccc3n(C)c1=O)C(=O)c1ccccc1-2,-5.14*,27.2*,-0.4,i,1.7,+
COc1ccc2c(c1)NC(c1ccc(N(C)C)cc1)c1cccn1-2 (stereo not drawn),1.87,·,·,·,1.1,·
SMILES,Dynein transport,MT stabilizer,Hsp70 act,Autophagy HCS,bCat nuc transl,Dynein inh conf
CC(CC(=O)O)CC(=O)Nc1nncs1 (stereo not drawn),1.81,·,·,·,-0.1,·
Cc1ccc(CN2CCN(/N=C/c3ccc(Cl)c([N+](=O)[O-])c3)CC2)cc1,1.53,4.3,0.6,i,2.6,·
Cc1[nH]c2ccccc2c1C(=O)CN1CC(C)OC(C)C1 (stereo not drawn),-0.985,·,·,·,0.3,·
COC(=O)C(=C/C(C)=C/c1cccnc1)C(=O)OC,-5.94*,2.9,-0.1,i,1.0,+
CCOC(=O)C1(CCCc2ccccc2)CCN(C(=O)C2=C(C)OCCO2)CC1,-3.54*,5.7,-0.5,i,2.5,?
CS(=O)(=O)c1cc([N+](=O)[O-])c(Sc2nc3ccccc3[nH]2)c([N+](=O)[O-])c1,-3.58*,3.0,-0.3,i,1.3,+
Clc1ccccc1OCc1nnc(-c2ccccc2Br)o1,-0.854,5.6,0.2,i,-0.9,·
COc1ccc(C(=O)C(Sc2nnc(C)c(=O)[nH]2)c2ccc(OC)cc2)cc1 (stereo not drawn),0.128,·,·,·,0.4,·
O=C(Cn1c(=O)oc2cc(S(=O)(=O)NCc3ccccc3)ccc21)N1CCCC1,-5.21*,·,·,·,0.9,i
CCc1ccc(NC(=S)N(Cc2cccc(Br)c2)CC2CCC(C(=O)O)CC2)cc1 (stereo not drawn),-0.431,1.6,-0.5,i,1.0,·
Fc1ccc(CNc2nc(-c3ccco3)cc(C(F)(F)F)n2)cc1,-4.39*,3.2,0.0,i,0.1,i
CCOC(=O)c1c(-c2ccc(C)o2)csc1NC(=O)CN1CCCCC1,-4.61*,3.1,-0.1,i,-0.5,i
Cc1ccc(NC(=O)C(=O)Nc2ccc(C)cn2)nc1,-0.0399,3.2,0.3,i,-1.2,·
CCCNC(=O)c1ccc2snnc2c1,-0.0359,3.3,0.6,i,0.1,·
Cc1cccc(N(Cc2ccccc2)C(=O)CCl)c1,-5.68*,4.2,-0.3,?,0.4,+
COc1ccc(CS(=O)(=O)/C(Cl)=C(/Cl)C(=O)Nc2ccc(OC)nc2)cc1,-4.58,0.9,2.7,i,·,+
CCOC(=O)c1cc(NC(=O)c2ccco2)ccc1N1CCOCC1,0.646,1.6,0.0,i,-0.4,·
Cc1ccc(NC(=O)CCn2cc(C(F)(F)F)ccc2=O)cc1,-0.0918,·,·,·,-0.4,·
CCn1nc([N+](=O)[O-])c(C(C#N)c2nc3cc(C(F)(F)F)ccc3s2)c(Cl)c1=O (stereo not drawn),-4.4*,2.6,0.2,i,-4.9,+
Cc1cc(CN(C)C(=O)CC2C(=O)NCCN2Cc2c(F)cccc2Cl)on1 (stereo not drawn),1,·,·,·,-0.1,·
CC1=CC(=Nc2c(C)n(C)n(-c3ccccc3)c2=O)C=CC1=O,-3.67*,·,·,·,0.6,+
CCOC(=O)C(=Cc1c[nH]c2ccc(S(=O)(=O)N(C)C)cc12)C(=O)OCC,-4.71*,·,·,·,0.7,+
N=C1C(c2ccccc2)=C(O)CN1c1cccc(S(=O)(=O)N2CCCCC2)c1,-0.315,·,·,·,0.7,·
CC1Cc2ccccc2N1C(=O)CNCCCN(C)C (stereo not drawn),-0.797,1.3,-0.2,i,-4.1,·
Cc1ccc(-n2c(N)c(-c3nc4ccccc4n3C)sc2=S)cc1,10.2,16.9,-0.3,i,0.2,·

# Screening results: PubChem BioAssay, several laboratories
